Test results as given in ChEMBL document CHEMBL1124728, “Small peptide inhibitors of smooth muscle myosin light chain kinase” (J Med Chem, 1990).
Starred links: 1 amine or outer side, 2 acyl side, 3 side chain; linkers in the order of their positions; H or OH if unused. Residues, ends and D or L forms follow the SMILES beside them. *: point of attachment. isoSer(2S) = O=C([C@@H](O)CN[*:1])[*:2]; NHCH2(2-pyridyl) = c1ccc(CN*)nc1; OBn = c1ccc(CO*)cc1

Tests used:
[1] = molecular target: T1, Myosin light chain kinase, smooth muscle (Gallus gallus, UniProt P11799); assay: Inhibition of native form of myosin light chain kinase from chicken gizzard
T1 sequence (P11799 whole entry): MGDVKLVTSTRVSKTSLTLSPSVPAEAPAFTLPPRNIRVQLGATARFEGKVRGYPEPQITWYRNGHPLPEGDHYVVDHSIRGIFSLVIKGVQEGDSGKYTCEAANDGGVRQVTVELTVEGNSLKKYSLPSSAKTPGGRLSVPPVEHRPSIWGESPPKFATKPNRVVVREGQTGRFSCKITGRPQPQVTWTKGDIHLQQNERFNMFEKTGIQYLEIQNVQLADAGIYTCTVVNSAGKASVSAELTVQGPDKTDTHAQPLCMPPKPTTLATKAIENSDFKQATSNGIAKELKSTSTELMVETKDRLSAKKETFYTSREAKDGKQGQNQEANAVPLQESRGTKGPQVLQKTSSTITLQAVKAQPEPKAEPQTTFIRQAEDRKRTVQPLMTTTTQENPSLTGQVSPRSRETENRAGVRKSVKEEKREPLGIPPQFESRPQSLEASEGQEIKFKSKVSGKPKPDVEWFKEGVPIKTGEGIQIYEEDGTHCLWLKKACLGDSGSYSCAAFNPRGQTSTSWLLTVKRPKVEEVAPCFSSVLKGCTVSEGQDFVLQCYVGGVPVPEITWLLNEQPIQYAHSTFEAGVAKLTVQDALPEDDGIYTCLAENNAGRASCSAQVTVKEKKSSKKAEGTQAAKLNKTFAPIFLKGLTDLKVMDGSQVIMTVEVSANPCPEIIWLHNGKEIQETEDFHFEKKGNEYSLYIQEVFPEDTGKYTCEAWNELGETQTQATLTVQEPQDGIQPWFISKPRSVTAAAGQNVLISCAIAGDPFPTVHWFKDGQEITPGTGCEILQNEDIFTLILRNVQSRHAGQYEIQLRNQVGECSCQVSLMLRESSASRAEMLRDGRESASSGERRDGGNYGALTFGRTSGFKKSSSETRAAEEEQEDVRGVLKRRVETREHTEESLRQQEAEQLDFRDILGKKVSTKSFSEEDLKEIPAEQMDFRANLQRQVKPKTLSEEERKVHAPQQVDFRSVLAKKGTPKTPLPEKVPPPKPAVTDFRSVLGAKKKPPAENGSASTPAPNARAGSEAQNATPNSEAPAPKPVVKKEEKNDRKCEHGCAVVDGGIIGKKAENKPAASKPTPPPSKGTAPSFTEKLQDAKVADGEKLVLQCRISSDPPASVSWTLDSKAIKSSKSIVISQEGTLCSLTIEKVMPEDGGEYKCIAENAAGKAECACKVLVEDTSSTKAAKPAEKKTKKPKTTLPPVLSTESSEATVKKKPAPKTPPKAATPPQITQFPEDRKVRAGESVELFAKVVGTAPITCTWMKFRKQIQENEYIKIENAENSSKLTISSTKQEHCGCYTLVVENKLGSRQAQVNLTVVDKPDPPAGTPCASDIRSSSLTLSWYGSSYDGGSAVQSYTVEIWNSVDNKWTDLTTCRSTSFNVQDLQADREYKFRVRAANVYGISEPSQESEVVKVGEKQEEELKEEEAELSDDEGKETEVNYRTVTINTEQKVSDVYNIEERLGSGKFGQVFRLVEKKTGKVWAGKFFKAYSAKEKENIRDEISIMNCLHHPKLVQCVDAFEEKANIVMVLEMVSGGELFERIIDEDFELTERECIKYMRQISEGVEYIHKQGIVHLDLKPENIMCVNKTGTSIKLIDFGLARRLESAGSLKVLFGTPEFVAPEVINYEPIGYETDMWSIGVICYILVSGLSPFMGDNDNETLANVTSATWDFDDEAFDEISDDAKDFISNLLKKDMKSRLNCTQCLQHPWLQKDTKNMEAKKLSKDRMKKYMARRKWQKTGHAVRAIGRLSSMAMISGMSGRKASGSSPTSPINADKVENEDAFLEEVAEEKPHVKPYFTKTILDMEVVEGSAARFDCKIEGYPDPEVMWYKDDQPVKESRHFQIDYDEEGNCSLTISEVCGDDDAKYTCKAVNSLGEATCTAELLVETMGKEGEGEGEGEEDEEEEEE
Procedure, shortened: (§1)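 Native calmodulin-dependent gizzard MLCK, over 95% homogeneous, with 200 nM calmodulin, 1 mM EGTA and about 200 μM excess free Ca2+. Started with ATP and stopped with HCl; phosphocellulose filter counting. Graphical IC50 from duplicates at four concentrations, or % inhibition at a single concentration.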

[2] = molecular target: Myosin light chain kinase, smooth muscle (Gallus gallus) (UniProt P11799); assay: Rate of phosphate incorporation by myosin light chain kinase at 50 uM
Chain of Myosin light chain kinase, smooth muscle (Gallus gallus) (P11799 whole entry): as above

[3] = molecular target: Myosin light chain kinase, smooth muscle (Gallus gallus) (UniProt P11799); assay: Inhibition of native form of myosin light chain kinase from chicken gizzard at 1000 uM; procedure, shortened: as §1
[4] = molecular target: Myosin light chain kinase, smooth muscle (Gallus gallus) (UniProt P11799); assay: Inhibition of calmodulin-independent form of Myosin light chain kinase from chicken gizzard at 300 uM
Procedure, shortened: (§2)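 Chicken gizzard MLCK made calmodulin-independent by limited trypsin digestion. It was started with ATP and stopped with HCl. Phosphate in substrate was counted on phosphocellulose filters. IC50 was read graphically from duplicates at four concentrations and reported as the mean, or as % inhibition at one concentration.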

[5] = molecular target: Myosin light chain kinase, smooth muscle (Gallus gallus) (UniProt P11799); assay: Inhibition of native form of myosin light chain kinase from chicken gizzard 1000 uM; procedure, shortened: as §1
[6] = molecular target: Myosin light chain kinase, smooth muscle (Gallus gallus) (UniProt P11799); assay: Inhibition of calmodulin-independent form of Myosin light chain kinase from chicken gizzard at 100 uM; settings: 300 uM, in the assay text read “at 300 uM” for “at 100 uM”; procedure, shortened: as §2
[7] = molecular target: Myosin light chain kinase, smooth muscle (Gallus gallus) (UniProt P11799); assay: Inhibition of native form of myosin light chain kinase at from chicken gizzard 100 uM; procedure, shortened: as §1
[8] = molecular target: T1, Myosin light chain kinase, smooth muscle; assay: Inhibition of calmodulin-independent form of MLCK(myosin light chain kinase) from chicken gizzard; procedure, shortened: as §2
[9] = molecular target: Myosin light chain kinase, smooth muscle (Gallus gallus) (UniProt P11799); settings: 1000 uM
[10] = molecular target: T1, Myosin light chain kinase, smooth muscle; assay: Inhibition of native form of MLCK myosin light chain kinase from chicken gizzard; procedure, shortened: as §1

CC(C)[C@H](N)C(=O)N[C@@H](Cc1ccccc1)C(=O)N[C@@H](C)C(=O)OCc1ccccc1 (H-Val-Phe-Ala-OBn)
IC50 [1]: 1000 µM

CC(C)[C@H](NC(=O)[C@H](CC(N)=O)NC(=O)[C@H](CO)NC(=O)[C@@H](NC(=O)[C@H](C)NC(=O)[C@H](CCCN=C(N)N)NC(=O)[C@H](CCC(N)=O)NC(=O)[C@@H]1CCCN1C(=O)[C@H](CCCN=C(N)N)NC(=O)[C@H](CCCCN)NC(=O)[C@@H](N)CCCCN)[C@@H](C)O)C(=O)N[C@@H](Cc1ccccc1)C(=O)N[C@@H](CO)C(N)=O (H-KKRPQRATSNVFS-NH2)
Rate [2]: 45 pmol/min

C[C@H](NC(=O)[C@@H](N)Cc1ccccc1)C(=O)OCc1ccccc1
inhibition [3]: 0%

CC(C)[C@H](NC(=O)[C@@H](N)CC(N)=O)C(=O)N[C@@H](Cc1ccccc1)C(=O)N[C@@H](C)C(=O)OCc1ccccc1 (H-NVFA-OBn)
IC50 [1]: 800 µM

CC(C)[C@H](NC(=O)[C@H](CC(N)=O)NC(=O)[C@@H](N)CO)C(=O)N[C@@H](Cc1ccccc1)C(=O)N[C@@H](C)C(N)=O (H-SNVFA-NH2)
inhibition [4]: 0%

CC(C)[C@H](NC(=O)[C@H](CC(N)=O)NC(=O)[C@@H](N)CO)C(=O)OCc1ccccc1 (H-Ser-Asn-Val-OBn)
inhibition [5]: 0%

CC(C)[C@H](NC(=O)[C@@H](/C=C/[C@@H](N)CO)CC(N)=O)C(=O)N[C@@H](Cc1ccccc1)C(=O)N[C@@H](C)C(=O)NCc1ccccc1
inhibition [6]: 0%

CC(C)[C@H](NC(=O)[C@H](CC(N)=O)NC(=O)[C@@H](O)CN)C(=O)N[C@@H](Cc1ccccc1)C(=O)N[C@@H](C)C(=O)OCc1ccccc1 ({isoSer(2S)}-NVFA-OBn)
inhibition [7]: 14%

CC(C)[C@H](NC(=O)[C@H](CC(=O)O)NC(=O)[C@@H](N)CO)C(=O)N[C@@H](Cc1ccccc1)C(=O)N[C@@H](C)C(=O)OCc1ccccc1 (H-SDVFA-OBn)
inhibition [7]: 0%

C[C@H](NC(=O)[C@H](Cc1ccccc1)NC(=O)CNC(=O)[C@H](CC(N)=O)NC(=O)[C@@H](N)CO)C(=O)OCc1ccccc1 (H-SNGFA-OBn)
inhibition [6]: 17%

CC(C)[C@H](NC(=O)[C@H](CC(N)=O)NC[C@@H](N)CO)C(=O)N[C@@H](Cc1ccccc1)C(=O)N[C@@H](C)C(=O)NCc1ccccc1
inhibition [6]: 0%

CC(C)[C@H](NC(=O)[C@H](CC(N)=O)NC(=O)[C@@H](N)CO)C(=O)N[C@@H](Cc1ccccc1)C(=O)N[C@@H](C)C(=O)NCc1ccccn1 (H-SNVFA-{NHCH2(2-pyridyl)})
inhibition [3]: 0% | inhibition [6]: 5%

CC(C)[C@H](NC(=O)[C@H](Cc1c[nH]cn1)NC(=O)[C@@H](N)CO)C(=O)N[C@@H](Cc1ccccc1)C(=O)N[C@@H](C)C(=O)OCc1ccccc1 (H-SHVFA-OBn)
inhibition [7]: 0%

CC(C)[C@H](NC(=O)[C@H](CO)NC(=O)[C@@H](N)CO)C(=O)N[C@@H](Cc1ccccc1)C(=O)N[C@@H](C)C(=O)OCc1ccccc1 (H-SSVFA-OBn)
inhibition [7]: 15%

CC(C)[C@H](NC(=O)[C@H](CC(N)=O)NC(=O)[C@@H](N)CO)C(=O)N[C@@H](Cc1ccccc1)C(=O)N[C@@H](C)C(=O)O (H-SNVFA-OH)
inhibition [6]: 0%

CC(C)[C@H](NC[C@H](CC(N)=O)NC(=O)[C@@H](N)CO)C(=O)N[C@@H](Cc1ccccc1)C(=O)N[C@@H](C)C(=O)OCc1ccccc1
inhibition [6]: 33%

COC(=O)[C@H](C)NC(=O)[C@H](Cc1ccccc1)NC(=O)[C@@H](NC(=O)[C@H](CC(N)=O)NC(=O)[C@@H](N)CO)C(C)C (H-SNVFA-OMe)
inhibition [4]: 0%

CC(C)[C@H](NC(=O)[C@H](CC(N)=O)NC(=O)[C@@H](N)CO)C(=O)N[C@@H](Cc1ccccc1)C(=O)N[C@@H](C)C(=O)OCc1ccccc1
IC50 [8]: 21 µM | Rate [9]: 0.017 pM/min | IC50 [10]: 28 µM

CC(C)[C@H](NC(=O)[C@@H](CC(N)=O)NC(=O)[C@@H](N)CO)C(=O)N[C@@H](Cc1ccccc1)C(=O)N[C@@H](C)C(=O)OCc1ccccc1
inhibition [7]: 0%
